# Source: ChEMBL document CHEMBL4513216, “Probing the Open Global Health Chemical Diversity Library for Multistage-Active Starting Points for Next-Generation Antimalarials” (ACS Infect Dis, 2020)
# Assay: Toxicity liver stage against HepG2, at 10uM
# Type: cell-based
# Set-up: test concentration 10 uM, cell line HepG2-A16-CD81EGFP
# Settings: human, HepG2-A16-CD81EGFP cells; read-out: INHIBITION
# Outline: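 Uninfected HepG2-A16-CD81EGFP cells, 3 × 10^3 per well, 1536-well, plated on prespotted compound at 10 μM final, parasite-free screening media added to match infected plates; puromycin 10 μM positive, DMSO 0.5% negative; run in parallel with 48 h PbLuc assay at 37 °C, 5% CO2; viability by CellTiter-Glo luminescence, normalized to controls.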
row,SMILES,cytotoxicity at 10 µM [%]
1,CCN(CC)C(=O)c1ccc(NC(=O)CNc2ccc(Br)cc2F)cc1,4.52
2,CSc1cccc(CNC(=O)C2CC(=O)N(C3CC3)C2)c1 (stereo not drawn),-12.3
3,NC(=O)N1CC[C@@H]2O[C@H](COCC(=O)N3CCCC3)CC[C@@H]21,-1.49
4,CC(C)OCCN(Cc1cccc(O)c1)C1CCC(O)CC1 (stereo not drawn),5.81
5,COC(=O)CCC(=O)N1CCC2(CN(Cc3ccccc3)C2)C1,12.3
6,CCn1ccnc1CN1CCN(CCC(=O)NC(C)(C)C)CC1C (stereo not drawn),-15.8
7,O=C(NCC1CC1)[C@H]1C[C@H]2OCC[C@H]2N(Cc2ccsc2)C1,2.47
8,O=S(=O)(NC1=NCN(CCc2cccs2)CN1)c1ccccc1,-3.32
9,Cc1cnn(C2CN(Cc3nc4cc(Cl)ccc4n3C)C2)c1,-1.16
10,Cc1c(CN2CCCCC2)c(O)n(CCO)c(=O)c1C#N,-1.64
11,Cc1sc(C(=O)N(C)S(C)(=O)=O)cc1-c1ccc(F)cc1,0.269
12,COc1ccc2[nH]c(=O)c(CN(C)CCN3CCCC3)cc2c1,1.97
13,CCC(C)(N)c1nc(=O)c(C(C)C)c(C)[nH]1 (stereo not drawn),-6.17
14,O=C(CC[C@@H]1CCCN2CCCC[C@H]12)NCCc1cc(O)ncn1,-1.91
15,O=C1CC[C@H]2[C@H](CCN2C(=O)C2CCOCC2)N1Cc1ccncc1,-2.7
16,COc1cc(CNC(=O)NCc2c(C)cc(C)[nH]c2=O)ccc1C,-11.5
17,Cc1cccc(-n2ncc3c2CCCC3NCc2cccc(O)c2)c1C (stereo not drawn),3.11
18,CCn1cc(CN2C[C@@H]3CCCN3C[C@H]2CCSC)cn1,-25.4
19,N#Cc1cccc(CNCCC(=O)N2CCc3sccc3C2)c1,1.04
20,Cc1nc2c(c(NC(C)C)n1)CCN(C1CCOCC1)CC2,9.26
21,COCC1CN(Cc2cccnc2OC)Cc2cnn(C)c21 (stereo not drawn),2.69
22,COc1cccc(CC(=O)NCc2cnc(C)nc2C2CCCN2C)c1 (stereo not drawn),-7.47

row,SMILES,cytotoxicity at 10 µM [%]
1,COc1ccc(C(=O)NCCN2CCC(c3cccs3)CC2)cc1OC,-0.493
2,Cc1cc(CN(C)C(=O)NC2CCN(Cc3ccccc3)C2)no1 (stereo not drawn),-0.421
3,Cc1cnn(-c2cccc(N3CCCC3)n2)c1,-6.26
4,CC(C)(NCc1ccc(C#N)cc1)c1ccc2c(c1)OCO2,2.3
5,O=C1c2cc(Br)cc(Br)c2OCC1(CN1CCCC1)CN1CCCC1,-7.83
6,Cc1cccnc1NCCNC(=O)C1CCN(Cc2ccco2)CC1,-2.51
7,CC(=O)N1CCCN(C(C(=O)O)c2ccccc2OC(F)(F)F)CC1 (stereo not drawn),15.5
8,Cc1c(S(=O)(=O)N(CCc2ccccc2)Cc2ccn(C)n2)cnn1C,3.82
9,COc1cccc(C(=O)N2CCN(C(=O)CCCn3ccnc3)CC2)c1,3.82
10,O=C(Cc1csc(-c2ccsc2)n1)N1CCN(c2cnccn2)CC1,-7.12
11,O=C(CCc1ccncc1)N1CCc2c(ncnc2N2CCOCC2)C1,-11.5
12,CC(C)NC(=O)C1CCC2(CCN(Cc3cnn(C)c3)CC2)C1 (stereo not drawn),2.77
13,CCNc1cc2c(nn1)CCN(C(=O)C(C)c1c(C)noc1C)C2 (stereo not drawn),-4.05
14,Cc1n[nH]c(C2CN(C(=O)c3cc(C)sc3C)CCO2)n1 (stereo not drawn),3.35
15,COc1ccc(CN2CCc3nc(C4CCCCN4C)ncc3C2)cc1 (stereo not drawn),-1.08
16,COc1ccc(-n2nnnc2C(C)(C)Nc2ccc(C)cc2C)cc1,52.4
17,Cc1cc(C(=O)N[C@@H]2CCNC[C@H]2O)ccc1Cl,-18.4
18,COCC(=O)N1CCCC1c1nc(C)c2c(n1)N(CC(C)C)C(=O)CC2 (stereo not drawn),1.6
19,Cc1ccc2nc(C3CCCN3Cc3cccc(CCN)c3)[nH]c2c1 (stereo not drawn),-7.01
20,Cc1ccsc1CNc1ccccc1C(=O)N1CCNC(=O)C1,-1.68
21,CN(CCOc1ccc(C#N)cc1)CC1CCS(=O)(=O)C1 (stereo not drawn),-6.94
22,CC1CCN(c2nccn3c(=O)[nH]nc23)CC1,6.09

row,SMILES,cytotoxicity at 10 µM [%]
1,CC(C)N(C)C(=O)C1CCC2(CCNCC2)O1 (stereo not drawn),-129
2,Cc1nn2cccnc2c1C(=O)N1CCCC(n2cccn2)C1 (stereo not drawn),-35.9
3,O=C(CCN1CCCC1c1ccccn1)N1CCc2ccccc2C1 (stereo not drawn),2.87
4,Cc1cc(N2CCCC2c2nnc3n2CCCCC3)nc(N)n1 (stereo not drawn),-10.1
5,N#Cc1ccc(F)c(CN2CCCC2Cn2cncn2)c1 (stereo not drawn),8.21
6,O=C(NCC1CC1)[C@H]1CN(Cc2nccs2)C[C@H]2OCC[C@@H]12,-109
7,COC(=O)CCCNC(=O)N1CCc2c(F)ccc(F)c2C1,-11.2
8,Cc1ccc(-c2nc(CNCC3CN(C)CCO3)co2)cc1 (stereo not drawn),-14.4
9,CSc1ncccc1C(=O)N1C[C@@H]2CC[C@H]1CN(CC(=O)N(C)C)C2,2.9
10,Cc1cs/c(=N\C(=O)c2c3c(nc4onc(C)c24)CCC3)[nH]1,1.26
11,NC(=O)N1C[C@H](NC(=O)c2cscn2)[C@@H]2OCCC[C@@H]21,-99
12,Cc1cc(=O)[nH]c(-n2nc(C)c(CCC(=O)NCC(C)C)c2C)n1,2.28
13,CC(C)NC(=O)C1CN(C(=O)CCc2ccccc2)CC12CCOCC2 (stereo not drawn),-3
14,COCCN1C(=O)C[C@H]2[C@H]1CCN2Cc1ccc(OC)cc1,1.47
15,O=C(NCc1cccnc1N1CCCCC1)c1ccc2[nH]nnc2c1,-1.19
16,O=C(O)c1cccc(CC2CCN(c3cnccn3)CC2)c1,-121
17,O=C(NCCN1CCCC1)c1ccc2c(-c3nccs3)noc2c1,-2.79
18,Cc1nc2ccccn2c1CN1C[C@@H](CN(C)C)[C@@H](CO)C1,0.743
19,Cc1ccc(-c2cn3c(n2)CO[C@@H](CNCc2cccnc2)C3)cc1,-105
20,CCOCc1nc2c(c(N3CC=CC3)n1)CCN(C1CCOCC1)CC2,-25.2
21,Cn1c(N2CCOCC2)nc2cc(C(=O)N[C@@H]3CC[C@@H](N)C3)ccc21,-1.07
22,CN(Cc1ccccc1O)CC1CCCN(CCc2ccc(Cl)cc2)C1 (stereo not drawn),-10.1

row,SMILES,cytotoxicity at 10 µM [%]
1,CCn1c(C2CCCN(S(=O)(=O)C3CC3)C2)nn(CCN(C)C)c1=O (stereo not drawn),0.522
2,Cc1csc(CNC(=O)N(C)Cc2ccc3c(c2)OCCO3)n1,5.38
3,COc1ccc(C(=O)O)c(OCC(=O)NC(C)c2ccc(F)cc2)c1 (stereo not drawn),1.65
4,c1cc(CN2CCc3nc(N4CCOCC4)nc(NC4CC4)c3C2)co1,12
5,CCc1nc(CN2CCCN(C(=O)COC(C)C)CC2)cs1,-15
6,COc1cccc(-c2noc(C3CCN(CC(N)=O)C3)n2)c1 (stereo not drawn),-11.3
7,CCN1CCOCC2(CCCN(C(=O)c3cccc(O)c3)C2)C1 (stereo not drawn),0.14
8,CSCCCn1ccnc1-c1cccc(C#N)c1,-13.3
9,Cc1ccc(C(=O)N2CCCN(Cc3cccs3)CC2)c(=O)[nH]1,1.45
10,CN(C)c1cnnc(N2CCN(C(=O)CCC3CCCCC3)CC2)c1,-1.65
11,CN(C)C(=O)c1ccccc1NC(=O)N[C@@H]1c2ccccc2C[C@@H]1O,-43.1
12,O=C(c1ccnnc1)N1C[C@@H](OCC2CCCC2)[C@H]2OCCC[C@H]21,-11.8
13,COCc1ncc(CN2CC(Oc3c(C)cccc3C)C2)cn1,5.12
14,O=C(N1CCCC1)N1C[C@H]2CC[C@@]3(N=C(c4ccccc4)NC3=O)[C@H]2C1,0.516
15,COc1ccc2nnc(CCCC(=O)NCCc3ccccn3)n2n1,-9.49
16,COCCC1(CNC(=O)Nc2ccc(-n3cccn3)cc2)CCC1,-2.75
17,CC(C)c1noc(CCCC(=O)N2CCN(S(C)(=O)=O)CC2)n1,-15.7
18,N#CCC(=O)NCc1nnc2n1CCN(Cc1nccs1)C2,-149
19,NCc1cnn(-c2ccccc2C(=O)NCCc2ccncc2)c1,0.664
20,NC(=O)NC(=O)C(c1ccccc1)N1CCN(Cc2ccc(Cl)s2)CC1 (stereo not drawn),-6.7
21,Cn1ccnc1COc1ccc(CO)cc1,-5.05
22,Cc1ccc(CCCC(=O)N2CCN(C3CCCN(C)C3)CC2)s1 (stereo not drawn),5.82

row,SMILES,cytotoxicity at 10 µM [%]
1,c1ccc2nc(N3CCCC3)c(NCc3nnc4n3CCC4)nc2c1,6.9
2,CC(Cn1ccnc1)NC(=O)Nc1ccccn1 (stereo not drawn),-16.4
3,CNC(=O)NC(=O)C(C)N1CCCc2cc(OC)ccc2C1 (stereo not drawn),9.77
4,N#Cc1ccnc(N2CCC(NCCN3CCCC3)CC2)c1,-53
5,CC(=O)c1c(C)nn(CC(=O)N2CCCC2c2ccc(C(N)=O)s2)c1C (stereo not drawn),1.16
6,Cc1ccsc1C(O)CNS(=O)(=O)Cc1ccc(F)cc1 (stereo not drawn),-4.38
7,Cc1cc(C)c2c(N3CCN(Cc4ncccc4C)CC3)ncnc2n1,1.92
8,CN(C)CCN1CCO[C@H]2CN(Cc3ccccn3)C[C@H]21,-1.91
9,Cc1noc([C@H]2C[C@H]3OCC[C@H]3N(S(C)(=O)=O)C2)n1,-115
10,CNC(=O)c1cn[nH]c1C1(C)CCCN(CC2(O)CCCCC2)C1 (stereo not drawn),-26
11,CCN1CC2(CC1=O)CN(C(=O)c1ccco1)CCN(C(=O)C(C)C)C2 (stereo not drawn),-9.16
12,CN(C)Cc1cnc2n1CCN(C(=O)Cc1ccsc1)CC2,-3.95
13,CC(C)[C@@H]1CN(C(=O)CN(C)Cc2ccc(F)cc2)C[C@H]1C(=O)O,1.74
14,CC(=O)N1CCc2nc(-c3ccccc3)nc(NC(C)C)c2CC1,-119
15,CNC(=O)CS(=O)(=O)C1CCN(S(=O)(=O)c2c(F)cccc2F)CC1,-22
16,Cc1cccnc1CN1CCN(CC(=O)N(C)C)[C@@H]2CS(=O)(=O)C[C@@H]21,-2.33
17,Cc1nc(CCCNC(=O)C2CC(=O)N(C3CCCC3)C2)sc1C (stereo not drawn),3.01
18,Cc1ccc(N2CCC(C(=O)NC3CCc4nccn4C3)CC2)nc1 (stereo not drawn),-7.39
19,COc1ncnc(N)c1CNCCc1ccccc1,-3.15
20,CC1=C[C@@H](CN2CCOCC2)[C@H](C(C)C)C[C@H]1Cc1nnc(C)o1,-5.07
